Screening data: PubChem BioAssay, The Scripps Research Institute Molecular Screening Center
MBD2 DNA inh – inhibitors of human MBD2 binding to methylated oligonucleotide | 370,000 compounds, 0.31% hits | inhibition, % at 4.4 µM | TR-FRET | Q9UBB5; in the data active means inhibition above about 13%
Target sequence (Q9UBB5 whole entry, looked up): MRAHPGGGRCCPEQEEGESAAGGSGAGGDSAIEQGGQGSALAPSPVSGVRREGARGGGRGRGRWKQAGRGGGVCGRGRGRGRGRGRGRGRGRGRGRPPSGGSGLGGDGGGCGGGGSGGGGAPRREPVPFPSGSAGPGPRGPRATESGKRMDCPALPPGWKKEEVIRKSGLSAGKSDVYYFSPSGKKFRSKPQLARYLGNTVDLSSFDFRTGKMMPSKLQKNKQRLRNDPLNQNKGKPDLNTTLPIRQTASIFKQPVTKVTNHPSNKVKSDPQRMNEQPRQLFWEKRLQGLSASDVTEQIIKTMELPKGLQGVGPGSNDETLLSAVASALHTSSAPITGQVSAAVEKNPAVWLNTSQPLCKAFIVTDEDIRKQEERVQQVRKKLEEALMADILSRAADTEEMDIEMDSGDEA
HCV core dimer – HCV core protein dimerization inhibition; TR-FRET GST/Flag-core106 dimerization, 1536-well; inhibition, % at 5 µM; 300,000 compounds, 0.33% hits;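 active means inhibition above the mean of all tested compounds plus 3 SD, set per screening campaign, cut at about 45% in these data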
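Assay system: tagged HCV core106 pair (GST and Flag); medium: KF-containing HEPES buffer, pH 7.45, DTT, CHAPS, BSA; also added: Eu donor and XL665 acceptor anti-tag antibodies; dosing: 5 µM single dose; timing: compound-protein-antibody incubation 4 h at 22.5 °C; signal: TR-FRET 671 and 617 nm emission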
UHRF1 binding – UHRF1 methyl-DNA binding inhibition | inhibition, % at 4.4 µM | 370,000 compounds, 0.75% hits | Q96T88 | UHRF1 binding to methylated oligo, TR-FRET | AID 687016; in the data active means inhibition above about 21%;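 further: UHRF1 SRA domain binding a hemimethylated CpG hairpin DNA probe; 0% = median of test compound wells and 100% = reference inhibitor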
LEDGF integ inh – blocks HIV-1 LEDGF/p75-dependent DNA integration; 370,000 compounds, 0.64% hits; AID 743269; inhibition, % at 3.7 µM; TR-FRET IN-LEDGF/p75 DNA integration, Eu/Cy5;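 active means inhibition above the screen-wide mean plus 3 SD, cut at about 13% in these data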;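 further: signal is the Cy5 over europium emission ratio at 671 and 618 nm; 0% = plate median of compound wells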
TDP2 absorb – TDP2 (human) inhibition, absorbance primary screen. 370,000 compounds, 0.34% hits. AID 720702. recombinant TDP2, T5PNP hydrolysis, p-nitrophenol absorbance 415 nm. inhibition, % at 12.8 µM;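 active means inhibition above the mean of all tested compounds plus 3 SD, set per campaign, cut at about 25% in these data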;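 further: 0% = DMSO with enzyme and 100% = buffer with substrate but no TDP2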
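Test system: Human TDP2 enzyme | Reagent: 5 mM T5PNP | Compound dosing: 12.8 µM single point, 1% DMSO | Incubation: Enzyme reaction with compound for 2 h at 37 °C | Technique: p-Nitrophenol epi absorbance | Read-out: % inhibition relative to enzyme-containing and enzyme-free wells | Benchmarks: High control without enzyme, low control DMSO plus TDP2 | Replicates: Singlicate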
TDP2 inh conf – confirmation of human TDP2 inhibitors | inhibition, % at 12.8 µM | recombinant human TDP2, absorbance read-out | shares compounds with TDP2 absorb | 1,100 compounds, 22% hits; in the data active means inhibition above about 25%;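 further: 0% = vehicle with enzyme and 100% = no enzyme buffer only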
IN multimer act – counter-screen for LEDGF/p75 integration inhibitors: HIV-1 integrase multimerization activators; shares compounds with LEDGF integ inh; TR-FRET HIV-1 integrase multimerization, biochemical; activation, % at 7.7 µM; 2,000 compounds, 17% hits; AID 1053131; in the data active means activation above about 8.9%
TRFRET interf – TR-FRET optical interference, LEDGF/p75 integration counter-screen. TR-FRET optical interference counterscreen, HIV-1 IN multimerization. AID 1053135. inhibition, % at 7.7 µM. 2,000 tested, under 10 active. shares compounds with LEDGF integ inh;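 active means inhibition above the mean over all tested compounds plus 3 SD, which no compound reached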;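 further: 0% = integrase with antibodies and DMSO and 100% = antibodies without integrase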
IN-LEDGF confirm – LEDGF/p75-dependent HIV-1 integration inhibition, confirmation; TR-FRET LEDGF/p75-dependent HIV-1 integration, biochemical; 2,000 compounds, 36% hits; inhibition, % at 3.7 µM; shares compounds with LEDGF integ inh; AID 1053136; in the data active means inhibition above about 14%
An asterisk follows results filed as active; · = no result given; ! = a repeat was not active. Sampled rows, rich in hits. Any-hit rate of the full collection: about 1.8%.

SMILES	MBD2 DNA inh	HCV core dimer	UHRF1 binding	LEDGF integ inh	TDP2 absorb	TDP2 inh conf	IN multimer act	TRFRET interf	IN-LEDGF confirm
Cc1ccccc1-n1c(C)cc(/C=C2/C(=O)NC(=O)N(Cc3ccco3)C2=O)c1C	7	29	11	49*	-5	·	-1	2	0
CCN(CC)c1ccc(N=Cc2c(O)n(-c3cc(OC)ccc3OC)c(=O)[nH]c2=O)cc1	0	-4	-3	16*	8	·	3	-12	3
COc1ccc(-n2c(O)c(C(C)=NCC3CCCO3)c(=O)[nH]c2=O)cc1 (centres undefined)	3	4	4	-5	-2	·	·	·	·
O=c1c2ccccc2nc(/C=C/c2ccccc2O)n1-c1ccccc1O	-1	3	-4	0	30*	4	·	·	·
O=C(O)CCl	-3	·	0	-2	-9	·	·	·	·
COc1ccc(-n2c(O)c(C(C)=NCCN3CCNCC3)c(=O)[nH]c2=O)cc1	3	0	6	17*	-3	·	0	2	3
O=C(NC1CCCCC1)N1Cc2cc(Br)ccc2-n2nncc2C1	-5	·	0	4	10	·	·	·	·
CN1CCN(c2ccc([N+](=O)[O-])c3no[n+]([O-])c23)CC1	-29	-12	-27	1	25*	26*	·	·	·
CC(C)CCP(=O)(O)O	2	·	-4	2	6	·	·	·	·
O=[N+]([O-])c1ccc(N(CCO)CCO)c2c1no[n+]2[O-]	-27	·	-23	10	8	·	·	·	·
Cc1cc(/C=C2\C(=O)NC(=O)N(Cc3ccco3)C2=O)c(C)n1-c1ccc(O)cc1	12	47*	36*	53*	0	·	4	-13	21*
N#Cc1c(/N=C/c2c(O)n(Cc3ccco3)c(=O)[nH]c2=O)sc2c1CCCC2	5	1	46*	34*	11	·	2	-11	10
Cc1ccc(-n2c(C)cc(/C=C3/C(=O)NC(=O)N(C)C3=O)c2C)cc1	-2	18	-1	3	7	·	·	·	·
O=C(c1ccccc1)N1Cc2cc(Br)ccc2-n2nncc2C1	-4	·	1	-1	1	·	·	·	·
CN(C)CCN=Cc1c(O)n(Cc2ccco2)c(=O)[nH]c1=O	0	-1	3	-1	-4	·	·	·	·
CC(=O)C1=C(C)OC2=C(C(=O)CCC2)[C@@]12C(=O)N(C)c1ccccc12	2	·	-2	4	0	·	·	·	·
Cc1ccc(OCCn2cccc2/C=C2/C(=O)NC(=O)N(Cc3ccco3)C2=O)cc1	12	10	64*	58*	20	·	-2	11	37*
COc1cc(/C=C2\C(=O)NC(=O)N(c3ccccc3)C2=O)c([N+](=O)[O-])cc1OC	1	·	-9	4	25*	9	·	·	·
CN1C[C@H](O)[C@H]2C[C@@H]1c1ccccc1O2	3	·	2	-1	7	·	·	·	·
COCCCn1c(N)c(C(=O)OCCOC)c2nc3ccccc3nc21	0	1	5	28*	50*	11	8	-29	1
O=C(NCCN1CCC2(CC1)C(=O)NCN2c1ccccc1)c1ccc(Cl)cc1	-9	·	-3	-1	6	·	·	·	·
NNc1n[nH]c(=S)n1N	1	1	1	-3	33*	-5	·	·	·
COC1CCCCC1NCCc1ccccc1 (centres undefined)	-1	5	-1	-3	26*	-2	·	·	·
Cc1ccccc1C(=O)NCCN1CCC2(CC1)C(=O)NCN2c1ccccc1	8	·	6	-2	2	·	·	·	·
Cc1cc(/C=C2\C(=O)NC(=O)N(Cc3ccco3)C2=O)c(C)n1-c1ccc(C(=O)O)cc1	7	6	52*	48*	13	·	3	-11	10
SMILES	MBD2 DNA inh	HCV core dimer	UHRF1 binding	LEDGF integ inh	TDP2 absorb	TDP2 inh conf	IN multimer act	TRFRET interf	IN-LEDGF confirm
Cc1cc(/C=C2\C(=O)NC(=O)N(c3ccc(F)cc3)C2=O)c(C)n1-c1ccc(C(=O)O)cc1	0	3	-1	4	3	·	·	·	·
O=c1[nH]c(=O)n(Cc2ccco2)c(O)c1/C=N/N1CCCCCC1	-4	4	-1	1	0	·	·	·	·
C[C@H](NC(=O)OCc1ccccc1)C(=O)NC(Cc1ccccc1)P(=O)(Oc1ccccc1)Oc1ccccc1 (some centres undefined)	2	·	0	0	-9	·	·	·	·
COc1ccc(CCNC2CCCCCC2)cc1	-4	-2	1	0	-3	·	·	·	·
CN1c2ccc(Br)cc2[C@@H]2NCC[C@@H]2[C@@H]1CO	-11	·	-4	-3	-7	·	·	·	·
COc1cccc(NC2=NCCS2)c1	1	·	2	-2	-1	·	·	·	·
CCc1ccc(N2C(=O)NC(=O)/C(=C\c3cccn3CCOc3ccc(C(C)C)cc3)C2=O)cc1	4	-1	-3	-1	8	·	·	·	·
O=c1cc(C2CCNCC2)[nH][nH]1	7	-4	13	19*	56*	5	-3	9	-6
CCOC(=O)C1CCN(/C=C2/C(=O)NC(=O)N(Cc3ccco3)C2=O)CC1	-1	6	10	14*	1	·	4	-13	3
Cc1ccccc1[N+](=O)[O-]	-5	·	-3	1	-1	·	·	·	·
CCN(CC)c1ccc(N=Cc2c(O)n(Cc3ccco3)c(=O)[nH]c2=O)cc1	2	6	6	57*	19	·	3	-17	2
O=C1NC(=O)C(Sc2ccccc2[N+](=O)[O-])C(=O)N1	-2	-9	-1	4	51*	33*	·	·	·
CC[C@@H](CO)NC(=O)[C@@H]1C=C2c3cccc4c3c(cn4C)C[C@H]2N(C)C1	5	-5	17	25*!	31*!	22	2	-7	14*
CC(C)C[C@H]1C(=O)N2CCC[C@H]2[C@]2(O)O[C@](NC(=O)[C@@H]3C=C4c5cccc6[nH]cc(c56)C[C@H]4N(C)C3)(C(C)C)C(=O)N12	·	42	·	·	·	·	·	·	·
Cc1c(P(=S)(c2ccccc2)c2ccccc2)c2ccccc2n1C	4	·	9	-4	2	·	·	·	·
CCOC(=O)[C@]12Cc3cc(Cl)ccc3[C@H]1N(C1CCCCC1)C(=O)c1cc(OC)ccc12	2	·	-4	1	6	·	·	·	·
O=C1CC(c2cccnc2)=NN1c1ccccc1	4	-7	13	11	46*	12	·	·	·
O=C1CC(=O)N(Cc2ccccc2)C(=S)N1	2	4	0	4	32*	9	·	·	·
